Reference: ChEMBL document CHEMBL4229344 (Eur J Med Chem, 2018)

Assays:
[1] = molecular target: AP2-associated protein kinase 1 (Homo sapiens) (UniProt Q2M2I8); experiment: Binding affinity to human wild-type AAK1 (G25 to L333 residues) expressed in bacterial expression system assessed as residual binding level at 1 uM by Kinomescan method relative to control
Procedure, shortened: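 Single-concentration (1 μM) competition-binding screen run by KINOMEscan against a panel of 468 purified kinases and mutants. The read-out is the relative binding activity of the test compound to each kinase.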

[2] = molecular target: ALK tyrosine kinase receptor (Homo sapiens) (UniProt Q9UM73); experiment: Binding affinity to wild-type human partial length ALK (I1088 to E1409 residues) expressed in mammalian expression system assessed as residual binding level at 1 uM by Kinomescan method relative to control
Procedure, shortened: (§1)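 Single-concentration KINOMEscan (DiscoverX) binding screen at 1 μM against a panel of 468 purified kinases and mutants. The read-out is binding relative to control.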

[3] = molecular target: Calcium/calmodulin-dependent protein kinase type 1G (Homo sapiens) (UniProt Q96NX5); experiment: Binding affinity to wild-type human partial length CAMK1G (M1 to A342 residues) expressed in bacterial expression system assessed as residual binding level at 1 uM by Kinomescan method relative to control
[4] = molecular target: Calcium/calmodulin-dependent protein kinase kinase 1 (Homo sapiens) (UniProt Q8N5S9); experiment: Binding affinity to wild-type human partial length CAMKK1 (R65 to E414 residues) expressed in bacterial expression system assessed as residual binding level at 1 uM by Kinomescan method relative to control
Procedure, shortened: (§2)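 Kinome-wide competition binding screen against a panel of 468 purified kinases/mutants, with the test compound at a single concentration of 1 μM. Read-out is the relative binding activity of each kinase in the presence of compound.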

[5] = tested on: Epidermal growth factor receptor (Homo sapiens), P00533 [T790M]; experiment: Binding affinity to human partial length EGFR T790M mutant (R669 to G1022 residues) expressed in mammalian expression system assessed as residual binding level at 1 uM by Kinomescan method relative to control
Procedure, shortened: (§3)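 Kinome-wide single-concentration binding screen (KINOMEscan) at 1 μM against a panel of 468 purified kinases and mutants. Read-out is relative binding of each kinase compared with control. Selectivity across the panel was summarised as an S(10) score.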

[6] = molecular target: Receptor tyrosine-protein kinase erbB-3 (Homo sapiens) (UniProt P21860); experiment: Binding affinity to wild-type human partial length ERBB3 (G684 to A987 residues) expressed in mammalian expression system assessed as residual binding level at 1 uM by Kinomescan method relative to control
[7] = molecular target: Serine/threonine-protein kinase 10 (Homo sapiens) (UniProt O94804); experiment: Binding affinity to wild-type human partial length LOK (E16 to V314 residues) expressed in bacterial expression system assessed as residual binding level at 1 uM by Kinomescan method relative to control; procedure, shortened: as §2
[8] = molecular target: Myosin light chain kinase (Homo sapiens) (UniProt Q32MK0); experiment: Binding affinity to wild-type human partial length MLCK (D488 to K800 residues) expressed in bacterial expression system assessed as residual binding level at 1 uM by Kinomescan method relative to control; procedure, shortened: as §2
[9] = molecular target: Serine/threonine-protein kinase MRCK beta (Homo sapiens) (UniProt Q9Y5S2); experiment: Binding affinity to wild-type human partial length MRCKB (L56 to S417 residues) expressed in bacterial expression system assessed as residual binding level at 1 uM by Kinomescan method relative to control
[10] = molecular target: 3-phosphoinositide-dependent protein kinase 1 (Homo sapiens) (UniProt O15530); experiment: Binding affinity to wild-type human full length PDPK1 (M1 to Q556 residues) expressed in bacterial expression system assessed as residual binding level at 1 uM by Kinomescan method relative to control; procedure, shortened: as §1
[11] = tested on: Phosphatidylinositol 4,5-bisphosphate 3-kinase catalytic subunit alpha isoform (Homo sapiens), P42336 [E542K]; experiment: Binding affinity to human partial length PIK3CA E542K mutant (R108 to N1068 residues) expressed in mammalian expression system assessed as residual binding level at 1 uM by Kinomescan method relative to control; procedure, shortened: as §3
[12] = molecular target: Serine/threonine-protein kinase RIO3 (Homo sapiens) (UniProt O14730); experiment: Binding affinity to wild-type human full length RIOK3 (M1 to E519 residues) expressed in bacterial expression system assessed as residual binding level at 1 uM by Kinomescan method relative to control
Procedure, shortened: (§4)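 KINOMEscan competition binding against 468 purified kinases/mutants, test compound at 1 µM; residual binding relative to control.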

[13] = molecular target: Receptor-interacting serine/threonine-protein kinase 4 (Homo sapiens) (UniProt P57078); experiment: Binding affinity to wild-type human partial length RIPK4 (M1 to V303 residues) expressed in mammalian expression system assessed as residual binding level at 1 uM by Kinomescan method relative to control
[14] = molecular target: Ribosomal protein S6 kinase alpha-5 (Homo sapiens) (UniProt O75582); experiment: Binding affinity to wild-type human partial length C-terminal RPS6KA5 kinase domain 2 (V390 to T718 residues) expressed in bacterial expression system assessed as residual binding level at 1 uM by Kinomescan method relative to control
[15] = molecular target: Serine/threonine-protein kinase 33 (Homo sapiens) (UniProt Q9BYT3); experiment: Binding affinity to wild-type human full length STK33 (M1 to L514 residues) expressed in bacterial expression system assessed as residual binding level at 1 uM by Kinomescan method relative to control; procedure, shortened: as §4
[16] = molecular target: Non-receptor tyrosine-protein kinase TYK2 (Homo sapiens) (UniProt P29597); experiment: Binding affinity to wild-type human partial length TYK2 JH2 pseudokinase domain (G556 to D888 residues) expressed in mammalian expression system assessed as residual binding level at 1 uM by Kinomescan method relative to control
[17] = molecular target: Wee1-like protein kinase (Homo sapiens) (UniProt P30291); experiment: Binding affinity to wild-type human partial length WEE1 (M291 to K575 residues) expressed in bacterial expression system assessed as residual binding level at 1 uM by Kinomescan method relative to control
Procedure, shortened: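 KINOMEscan competition binding against a panel of 468 purified kinases/mutants, compound tested at 1 μM; readout is relative binding activity versus control.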

[18] = molecular target: Platelet-derived growth factor receptor alpha (Homo sapiens, UniProt P16234); experiment: Inhibition of PDGFRalpha (unknown origin) using poly(4:1 Glu,Tyr) peptide as substrate preincubated for 1 hr followed by addition of ATP and measured after 30 mins by ADP-Glo bioluminescence assay
[19] = AUC (0 to t) in Sprague-Dawley rat at 10 mg/kg, po; assay type: ADME, organism-based; conditions: in vivo
Procedure, shortened: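 Male Sprague-Dawley rats (6–8 weeks) fasted overnight, dosed IV or orally; compound dissolved in 5% DMSO/40% PEG400/55% saline (dosing solution 1 mg/mL). Blood (~0.2 mL) from jugular vein into heparin; IV sampling 1 min–8 h, oral 5 min–24 h. Plasma separated by centrifugation at 2–8 °C, stored at −80 °C until analysis.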

[20] = tested on: Platelet-derived growth factor receptor alpha (Homo sapiens), P16234 [T674I]; experiment: Inhibition of TEL-fused PDGFRalpha T674I mutant (unknown origin) expressed in mouse BA/F3 cells assessed as growth inhibition after 72 hrs by CellTiter-Glo or CCK-8 assay; assay type: cell-based
[21] = molecular target: Vascular endothelial growth factor receptor 2 (Homo sapiens) (UniProt P35968)

Chain of ALK tyrosine kinase receptor (Homo sapiens) (Q9UM73 19-1620 limits assumed): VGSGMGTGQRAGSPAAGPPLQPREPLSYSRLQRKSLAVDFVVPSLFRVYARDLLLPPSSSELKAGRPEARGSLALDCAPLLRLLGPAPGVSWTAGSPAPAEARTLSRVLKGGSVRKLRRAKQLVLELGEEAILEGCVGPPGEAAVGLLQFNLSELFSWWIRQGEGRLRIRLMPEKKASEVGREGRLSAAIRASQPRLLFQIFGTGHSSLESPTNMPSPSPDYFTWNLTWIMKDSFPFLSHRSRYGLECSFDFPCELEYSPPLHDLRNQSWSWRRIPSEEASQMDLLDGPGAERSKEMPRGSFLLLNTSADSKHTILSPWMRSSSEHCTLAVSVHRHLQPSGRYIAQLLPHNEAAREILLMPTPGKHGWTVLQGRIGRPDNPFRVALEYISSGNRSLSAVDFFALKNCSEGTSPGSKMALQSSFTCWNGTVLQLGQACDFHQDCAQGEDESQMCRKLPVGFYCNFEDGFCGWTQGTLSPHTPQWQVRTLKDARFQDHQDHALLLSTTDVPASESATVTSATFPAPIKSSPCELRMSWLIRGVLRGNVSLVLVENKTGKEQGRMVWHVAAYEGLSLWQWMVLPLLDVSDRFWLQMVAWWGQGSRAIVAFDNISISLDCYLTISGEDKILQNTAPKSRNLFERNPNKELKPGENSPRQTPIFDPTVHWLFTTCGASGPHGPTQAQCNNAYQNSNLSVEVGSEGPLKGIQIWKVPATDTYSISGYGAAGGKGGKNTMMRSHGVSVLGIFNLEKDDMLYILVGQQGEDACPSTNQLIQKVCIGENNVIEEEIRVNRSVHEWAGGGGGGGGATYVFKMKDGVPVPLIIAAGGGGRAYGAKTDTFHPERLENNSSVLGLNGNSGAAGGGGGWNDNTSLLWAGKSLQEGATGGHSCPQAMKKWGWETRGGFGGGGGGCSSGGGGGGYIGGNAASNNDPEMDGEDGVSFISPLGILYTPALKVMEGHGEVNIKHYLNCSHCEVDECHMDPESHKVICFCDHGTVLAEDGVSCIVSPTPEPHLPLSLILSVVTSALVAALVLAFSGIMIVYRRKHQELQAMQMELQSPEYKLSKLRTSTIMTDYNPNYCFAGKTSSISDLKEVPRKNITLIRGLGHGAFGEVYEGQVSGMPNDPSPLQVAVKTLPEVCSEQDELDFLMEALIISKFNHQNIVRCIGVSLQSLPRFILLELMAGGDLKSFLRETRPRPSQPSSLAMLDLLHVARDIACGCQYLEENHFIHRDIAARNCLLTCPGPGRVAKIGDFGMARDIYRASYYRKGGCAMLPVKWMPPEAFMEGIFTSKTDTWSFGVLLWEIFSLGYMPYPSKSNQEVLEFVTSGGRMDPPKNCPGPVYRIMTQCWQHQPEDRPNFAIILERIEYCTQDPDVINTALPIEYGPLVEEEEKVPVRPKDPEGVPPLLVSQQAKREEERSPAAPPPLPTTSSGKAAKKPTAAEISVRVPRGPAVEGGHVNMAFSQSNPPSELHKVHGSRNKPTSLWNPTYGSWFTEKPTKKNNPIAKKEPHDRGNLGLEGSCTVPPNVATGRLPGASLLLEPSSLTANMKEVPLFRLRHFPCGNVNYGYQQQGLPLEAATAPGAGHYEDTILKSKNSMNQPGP
Chain of Platelet-derived growth factor receptor alpha (P16234 whole entry): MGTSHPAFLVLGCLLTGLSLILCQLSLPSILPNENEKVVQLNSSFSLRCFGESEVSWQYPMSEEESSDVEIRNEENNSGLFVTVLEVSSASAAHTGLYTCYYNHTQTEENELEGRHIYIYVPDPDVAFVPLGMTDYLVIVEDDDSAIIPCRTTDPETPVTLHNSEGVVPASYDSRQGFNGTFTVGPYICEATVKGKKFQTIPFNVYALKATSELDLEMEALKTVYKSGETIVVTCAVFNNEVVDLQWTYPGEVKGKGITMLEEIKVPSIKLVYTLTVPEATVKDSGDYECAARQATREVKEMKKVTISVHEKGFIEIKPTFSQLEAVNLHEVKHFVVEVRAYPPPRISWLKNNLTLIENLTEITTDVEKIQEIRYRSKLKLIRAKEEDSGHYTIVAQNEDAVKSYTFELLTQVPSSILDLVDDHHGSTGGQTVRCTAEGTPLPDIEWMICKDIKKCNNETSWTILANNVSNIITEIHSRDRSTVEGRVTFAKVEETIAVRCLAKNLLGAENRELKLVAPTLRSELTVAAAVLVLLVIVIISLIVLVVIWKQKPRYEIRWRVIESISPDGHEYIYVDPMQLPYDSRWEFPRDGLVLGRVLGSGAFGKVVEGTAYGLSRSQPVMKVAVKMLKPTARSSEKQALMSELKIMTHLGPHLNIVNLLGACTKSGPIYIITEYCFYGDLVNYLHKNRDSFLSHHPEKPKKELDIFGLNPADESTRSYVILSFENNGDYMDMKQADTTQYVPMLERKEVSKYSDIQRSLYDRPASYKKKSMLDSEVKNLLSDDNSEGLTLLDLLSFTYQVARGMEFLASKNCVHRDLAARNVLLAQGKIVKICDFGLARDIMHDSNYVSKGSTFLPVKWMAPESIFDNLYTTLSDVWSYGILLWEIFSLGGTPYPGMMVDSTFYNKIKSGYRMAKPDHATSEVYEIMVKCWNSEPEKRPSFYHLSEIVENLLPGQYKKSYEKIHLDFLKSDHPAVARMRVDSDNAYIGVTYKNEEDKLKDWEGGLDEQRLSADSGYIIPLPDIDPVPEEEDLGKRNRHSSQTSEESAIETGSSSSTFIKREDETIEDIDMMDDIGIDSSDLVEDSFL
Chain of Serine/threonine-protein kinase RIO3 (Homo sapiens) (O14730 whole entry, the tested form may be a part): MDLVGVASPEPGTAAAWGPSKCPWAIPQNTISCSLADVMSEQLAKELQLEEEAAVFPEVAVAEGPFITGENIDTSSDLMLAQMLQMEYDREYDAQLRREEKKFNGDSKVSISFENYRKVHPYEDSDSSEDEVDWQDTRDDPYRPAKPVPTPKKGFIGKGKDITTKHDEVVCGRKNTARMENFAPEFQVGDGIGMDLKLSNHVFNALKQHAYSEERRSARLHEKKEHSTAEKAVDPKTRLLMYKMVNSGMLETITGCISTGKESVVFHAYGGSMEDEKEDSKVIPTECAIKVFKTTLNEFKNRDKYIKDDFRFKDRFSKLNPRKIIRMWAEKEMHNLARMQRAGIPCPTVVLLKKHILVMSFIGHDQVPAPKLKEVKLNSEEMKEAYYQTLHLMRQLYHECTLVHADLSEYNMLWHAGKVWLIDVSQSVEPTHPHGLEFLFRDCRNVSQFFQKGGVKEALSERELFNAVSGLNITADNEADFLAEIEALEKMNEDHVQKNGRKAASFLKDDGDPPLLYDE
Chain of Ribosomal protein S6 kinase alpha-5 (Homo sapiens) (O75582 whole entry, looked up, the tested form may be a part): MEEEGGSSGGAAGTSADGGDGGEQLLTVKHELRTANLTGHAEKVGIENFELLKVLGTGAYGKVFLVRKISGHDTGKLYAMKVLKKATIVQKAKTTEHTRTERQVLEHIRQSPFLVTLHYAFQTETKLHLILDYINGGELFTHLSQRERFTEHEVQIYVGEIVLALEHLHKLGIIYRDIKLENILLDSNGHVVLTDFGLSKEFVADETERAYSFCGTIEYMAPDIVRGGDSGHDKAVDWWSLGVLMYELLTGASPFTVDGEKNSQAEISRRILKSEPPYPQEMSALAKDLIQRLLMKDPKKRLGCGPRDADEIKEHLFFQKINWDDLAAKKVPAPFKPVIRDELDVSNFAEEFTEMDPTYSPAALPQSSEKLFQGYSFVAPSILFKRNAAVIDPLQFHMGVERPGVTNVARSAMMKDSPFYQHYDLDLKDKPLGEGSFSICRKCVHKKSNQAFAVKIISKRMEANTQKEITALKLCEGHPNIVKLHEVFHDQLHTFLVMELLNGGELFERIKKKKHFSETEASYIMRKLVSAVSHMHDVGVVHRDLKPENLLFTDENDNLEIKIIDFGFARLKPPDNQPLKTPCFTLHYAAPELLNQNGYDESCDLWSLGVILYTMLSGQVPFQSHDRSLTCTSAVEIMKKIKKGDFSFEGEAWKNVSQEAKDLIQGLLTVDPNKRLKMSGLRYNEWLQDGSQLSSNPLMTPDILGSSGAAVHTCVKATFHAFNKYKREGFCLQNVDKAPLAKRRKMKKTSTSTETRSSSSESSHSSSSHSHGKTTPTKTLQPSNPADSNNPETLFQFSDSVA
Chain of Wee1-like protein kinase (Homo sapiens) (P30291 whole entry, looked up, the tested form may be a part): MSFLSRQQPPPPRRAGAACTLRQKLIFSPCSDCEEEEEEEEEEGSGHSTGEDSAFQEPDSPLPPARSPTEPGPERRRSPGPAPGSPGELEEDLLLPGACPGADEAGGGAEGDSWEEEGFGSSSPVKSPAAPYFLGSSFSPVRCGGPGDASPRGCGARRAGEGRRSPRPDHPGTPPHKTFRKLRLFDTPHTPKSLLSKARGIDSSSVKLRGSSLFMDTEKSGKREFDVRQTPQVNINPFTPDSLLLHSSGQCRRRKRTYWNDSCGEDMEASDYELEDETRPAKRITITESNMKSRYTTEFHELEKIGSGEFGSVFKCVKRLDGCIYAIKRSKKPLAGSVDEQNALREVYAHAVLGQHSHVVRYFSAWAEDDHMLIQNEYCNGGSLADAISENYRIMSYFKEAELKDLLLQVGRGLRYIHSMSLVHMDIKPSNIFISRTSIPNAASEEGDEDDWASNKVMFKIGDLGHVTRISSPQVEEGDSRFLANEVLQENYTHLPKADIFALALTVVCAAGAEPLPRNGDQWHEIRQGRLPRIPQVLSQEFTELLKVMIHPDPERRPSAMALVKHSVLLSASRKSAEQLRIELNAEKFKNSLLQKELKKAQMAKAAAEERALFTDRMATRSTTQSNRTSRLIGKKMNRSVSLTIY
Chain of Platelet-derived growth factor receptor alpha (Homo sapiens), P16234 [T674I] (P16234 whole entry T674I, the tested form may be a part): as the sequence (P16234 whole entry) above, with T674I counted along it

Cc1ccc(NC(=O)c2ccc(CN(CCN(C)C)C(=O)c3cccnc3)cc2)cc1Nc1nccc(-c2cccnc2)n1
Activity [1]: 100%
Activity [2]: 100%
Activity [3]: 100%
Activity [4]: 92%
Activity [5]: 100%
Activity [6]: 95%
Activity [7]: 28%
Activity [8]: 80%
Activity [9]: 99%
Activity [10]: 100%
Activity [11]: 83%
Activity [12]: 69%
Activity [13]: 97%
Activity [14]: 89%
Activity [15]: 89%
Activity [16]: 91%
Activity [17]: 87%
IC50 [18]: 0.132 µM
AUC(0-t) [19]: 103 ng·h/mL
GI50 [20]: > 10 µM
GI50 [21]: > 10 µM
